The term IC50 denotes the concentration that gives 50% inhibition. A higher IC50 goes with lower potency.

The test system of data set [1] is B16-F10. The data set is described as follows: Antitumor activity against mouse B16F10 cells implanted in C57BL/6 mouse assessed as reduction in lung metastasis at 2 mg/kg, ip administered daily for 1 to 14 days by microscopic method. It is filed as functional, organism-based. An outline of the steps: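 Female C57BL/6 mice, 6–8 weeks old, injected via tail vein with 2x10^5 B16F10 cells on day 0. Dosing 2 mg/kg ip daily on days 1–14, in 5% DMSO vehicle, with a vehicle control group. Total black lung nodules counted under microscopy on day 14, n=11/group.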

Data set [2] concerns Mus musculus. The data set can be described thus: Toxicity in C57BL/6 mouse assessed as change in body weight at 2 mg/kg, ip administered daily for 9 days measured during compound dosing. It is filed as organism-based. The conditions noted are these: in vivo, 216 h. An outline of the steps: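 Female C57BL/6 mice, n=5/group, given 2 mg/kg ip daily in 5% DMSO vehicle, with a vehicle control group. Body weights recorded on set days over a 9-day study.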

The nature of data set [3]: Cytotoxicity against mouse B16F10 cells measured after 2 days by MTS assay. The following applies: B16-F10, 48 h. (In general: Formazan colour is commonly taken as a measure of viable cells.)
Data set [4] is filed under the species Homo sapiens. The data set can be described thus: Inhibition of topoisomerase 2 (unknown origin) assessed as DNA intercalation at 100 uM using supercoiled pHOT-1 DNA as substrate measured after 30 mins by agarose gel electrophoresis. An outline of the steps:
(§1)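 Topoisomerase II drug screening kit. Supercoiled pHOT-1 plasmid incubated with topoisomerase II enzyme plus compound at 37 °C for 30 min, with 100 μM etoposide as positive control. Stopped with 10% SDS, then proteinase K for 15 min at 37 °C. Run on 1% agarose gel, stained with EtBr and viewed under UV.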

The species entered for data set [5] is Homo sapiens. The data set can be described thus: Inhibition of topoisomerase 2 (unknown origin) assessed as DNA intercalation at 10 uM using supercoiled pHOT-1 DNA as substrate measured after 30 mins by agarose gel electrophoresis. An outline of the steps:
as §1

Active and inactive are the calls of the source. The calls are words filed in the database; no cut-off is given here.

For the molecule `CN(C)CCN1C(=O)c2cccc3c(-c4nc5ccccc5s4)ccc(c23)C1=O`, the outcome in data set [1] was Active. For the same molecule, the Activity entry in data set [2] is on record as “Non-Toxic”. For the same molecule, the midpoint of inhibition in data set [3], the IC50, lay at 4.5 µM. Besides, the inhibition result in data set [4] and in data set [5] was “Active” each time.

Regarding `CN(C)CCN1C(=O)c2cccc3cc(N)cc(c23)C1=O` [AMONAFIDE], in data set [3], inhibition was half-maximal at 6.7 µM (IC50).

With `CN(C)CCN1C(=O)c2cccc3c(-c4nc5ccccc5o4)ccc(c23)C1=O`, in data set [1], the result was Active. Besides, in data set [2], the Activity result was “Non-Toxic”. The same molecule displayed an IC50 in data set [3] of 7.8 µM. Moreover, the inhibition result in data set [5] was “Active”.

For the origin of these results see ChEMBL document CHEMBL3872262, “Synthesis of novel C4-benzazole naphthalimide derivatives with potent anti-tumor properties against murine melanoma” (Bioorg Med Chem, 2017).
